Results published in ChEMBL document CHEMBL4680082 (J Med Chem, 2016).
Several values for one entry are separate records, joined by “and”; a condition that tells them apart may be missing. Equal values may be shown once.

How the values were obtained:
[1] = target: T1, 5-hydroxytryptamine receptor 2C (Homo sapiens) (UniProt P28335); assay: Agonist activity at human 5-HT2C receptor expressed in human Flp-In-293 cells assessed as induction of calcium flux incubated for 1 hr by Fluo-4 direct dye based FLIPR assay relative to 5-HT; format: functional, cell-based; settings: filed as agonist
T1 sequence (whole entry): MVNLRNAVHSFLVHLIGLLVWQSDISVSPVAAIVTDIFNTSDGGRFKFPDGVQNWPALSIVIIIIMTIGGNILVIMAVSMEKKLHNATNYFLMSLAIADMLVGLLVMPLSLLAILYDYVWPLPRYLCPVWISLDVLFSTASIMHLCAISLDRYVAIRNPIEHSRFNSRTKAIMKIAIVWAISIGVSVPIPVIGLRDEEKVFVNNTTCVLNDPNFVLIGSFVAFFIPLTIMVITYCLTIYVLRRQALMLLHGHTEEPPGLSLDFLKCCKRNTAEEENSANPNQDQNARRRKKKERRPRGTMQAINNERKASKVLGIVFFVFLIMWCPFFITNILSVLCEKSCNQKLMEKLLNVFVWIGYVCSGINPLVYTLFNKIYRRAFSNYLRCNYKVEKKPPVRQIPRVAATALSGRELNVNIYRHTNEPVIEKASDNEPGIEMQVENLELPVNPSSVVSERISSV

[2] = target: T2, 5-hydroxytryptamine receptor 2C (Homo sapiens, UniProt P28335);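 also: Agonist-induced calcium flux in Flp-In-293 cells expressing the human receptor, read by FLIPR with Fluo-4 Direct dye after 1 hr incubation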
T2 sequence (P28335 whole entry): T1 sequence (whole entry)

[3] = target: T3, 5-hydroxytryptamine receptor 2B (Homo sapiens, UniProt P41595); assay: Agonist activity at human 5-HT2B receptor expressed in human Flp-In-293 cells assessed as induction of calcium flux incubated for 1 hr by Fluo-4 direct dye based FLIPR assay relative to 5-HT; format: functional, cell-based
[4] = target: T3, 5-hydroxytryptamine receptor 2B; assay: Agonist activity at human 5-HT2B receptor expressed in human Flp-In-293 cells assessed as induction of calcium flux by measuring log(Emax/EC50) incubated for 1 hr by Fluo-4 direct dye based FLIPR assay; format: functional, cell-based
[5] = target: T1, 5-hydroxytryptamine receptor 2C (Homo sapiens); assay: Agonist activity at human 5-HT2C receptor expressed in human Flp-In-293 cells assessed as induction of calcium flux by measuring log (Emax/EC50) incubated for 1 hr by Fluo-4 direct dye based FLIPR assay; format: functional, cell-based
[6] = target: T4, 5-hydroxytryptamine receptor 2A (Homo sapiens, UniProt P28223)
[7] = target: T4, 5-hydroxytryptamine receptor 2A; assay: Agonist activity at human 5-HT2A receptor expressed in human Flp-In-293 cells assessed as induction of calcium flux by measuring log(Emax/EC50) incubated for 1 hr by Fluo-4 direct dye based FLIPR assay; format: functional, cell-based
[8] = target: T4, 5-hydroxytryptamine receptor 2A; assay: Agonist activity at human 5-HT2A receptor expressed in human Flp-In-293 cells assessed as induction of calcium flux incubated for 1 hr by Fluo-4 direct dye based FLIPR assay relative to 5-HT; format: functional, cell-based
[9] = target: T3, 5-hydroxytryptamine receptor 2B
[10] = target: T2, 5-hydroxytryptamine receptor 2C; assay: Agonist activity at human 5-HT2C INI receptor expressed in human HEK293 cells assessed as induction of beta-arrestin-2 recruitment incubated for 20 hrs by Tango assay; format: cell-based
Method in brief: (§1)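 Tango assay in HTLA cells (HEK line expressing TEV-fused β-arrestin-2 and tTA-driven luciferase) transfected with 5-HT2C INI–tTA fusion carrying a TEV site. Cells were stimulated with the same dilutions used for FLIPR, 20 h at 37 °C and 5% CO2, then lysed with Bright-Glo for 20 min at room temperature and read by luminescence. Data normalized to % 5-HT and fitted sigmoidally; n = 3 in triplicate. Bias from log(Emax/EC50).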

[11] = target: T2, 5-hydroxytryptamine receptor 2C; assay: Agonist activity at human 5-HT2C INI receptor expressed in human Flp-In-293 cells assessed as induction of calcium flux incubated for 1 hr by Fluo-4 direct dye based FLIPR assay; format: functional, cell-based
Method in brief: (§2)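 Calcium flux in Flp-In-293 cells stably expressing the human 5-HT2C INI isoform, Fluo-4 Direct loading for 1 h at 37 °C. Drug dilutions identical to those in the parallel Tango assay, 300 s read at 1 read/s, normalized to % 5-HT. Triplicate, mean ± SEM (n = 3). Bias factors were calculated from change in relative activity, log(Emax/EC50).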

[12] = target: T1, 5-hydroxytryptamine receptor 2C (Homo sapiens); assay: Agonist activity at human 5-HT2C INI receptor expressed in human HEK293 cells assessed as induction of beta-arrestin-2 recruitment incubated for 20 hrs by Tango assay relative to 5HT; format: cell-based; method in brief: as §1
[13] = target: T1, 5-hydroxytryptamine receptor 2C (Homo sapiens); assay: Agonist activity at human 5-HT2C INI receptor expressed in human Flp-In-293 cells assessed as induction of calcium flux incubated for 1 hr by Fluo-4 direct dye based FLIPR assay relative to 5-HT; format: functional, cell-based; settings: filed as agonist; method in brief: as §2

T4 sequence (P28223 whole entry): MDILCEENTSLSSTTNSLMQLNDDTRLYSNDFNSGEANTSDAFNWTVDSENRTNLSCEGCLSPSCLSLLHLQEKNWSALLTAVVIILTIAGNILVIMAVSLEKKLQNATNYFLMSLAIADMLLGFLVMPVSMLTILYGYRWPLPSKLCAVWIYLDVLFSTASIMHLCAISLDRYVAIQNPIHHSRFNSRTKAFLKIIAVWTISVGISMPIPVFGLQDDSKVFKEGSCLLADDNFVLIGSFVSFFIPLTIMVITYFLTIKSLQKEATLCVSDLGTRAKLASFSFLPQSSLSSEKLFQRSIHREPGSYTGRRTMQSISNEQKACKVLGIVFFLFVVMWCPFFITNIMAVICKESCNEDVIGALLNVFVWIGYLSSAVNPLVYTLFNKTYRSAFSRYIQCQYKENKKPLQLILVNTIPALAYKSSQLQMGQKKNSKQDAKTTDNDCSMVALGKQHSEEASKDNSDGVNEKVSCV
T3 sequence (P41595 whole entry): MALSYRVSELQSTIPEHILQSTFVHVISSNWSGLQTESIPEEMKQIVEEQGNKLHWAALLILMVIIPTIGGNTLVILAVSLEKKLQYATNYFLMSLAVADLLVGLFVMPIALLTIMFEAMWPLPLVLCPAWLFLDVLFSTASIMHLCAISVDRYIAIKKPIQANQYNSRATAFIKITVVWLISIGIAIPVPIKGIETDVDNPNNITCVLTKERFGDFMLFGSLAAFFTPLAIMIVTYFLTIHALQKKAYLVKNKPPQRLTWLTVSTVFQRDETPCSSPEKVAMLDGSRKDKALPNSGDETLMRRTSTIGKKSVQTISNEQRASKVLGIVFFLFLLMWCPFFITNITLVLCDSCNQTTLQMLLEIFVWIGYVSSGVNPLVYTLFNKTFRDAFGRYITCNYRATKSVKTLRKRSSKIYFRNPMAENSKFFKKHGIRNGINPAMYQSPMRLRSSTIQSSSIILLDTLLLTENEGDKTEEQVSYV

| Structure (SMILES) | Emax [1] | EC50 [2] | EC50 [6] | EC50 [9] | also measured |
| --- | --- | --- | --- | --- | --- |
| CCc1cc2c([C@@H]3C[C@H]3CN)c(OC)ccc2o1 | 88% | 101 nM |  |  |  |
| COc1ccc2c(c1[C@H]1C[C@@H]1CN)CCO2 | 101% | 8.9 nM | 117 nM | 77 nM | Emax ([3]; filed as agonist): 70%; log(ratio) [4]: 6.96; log(ratio) [5]: 8.05; log(ratio) [7]: 6.89; Emax ([8]; filed as agonist): 90% |
| CCOc1ccc2oc(CC)cc2c1[C@H]1C[C@@H]1CN | 100% | 15 nM | 2630 nM and 2600 nM | 309 nM |  |
| C=C(F)COc1ccc2occc2c1[C@H]1C[C@@H]1CN | 103% | 9.2 nM | 358 nM | 128 nM | Emax [3]: 38% |
| CCCOc1ccc2oc(CC)cc2c1[C@H]1C[C@@H]1CN |  | 81 nM |  |  |  |
| NC[C@@H]1C[C@H]1c1c(OCCF)ccc2occc12 | 98% | 33 nM | 393 nM | 448 nM | Emax [3]: 34%; Emax [8]: 22% |
| CCOc1ccc2occc2c1[C@H]1C[C@@H]1CN | 106% | 2.6 nM | 111 nM | 84 nM | Emax ([8]; filed as agonist): 74% |
| CCCOc1ccc2c(c1[C@@H]1C[C@H]1CN)CCO2 | 94% | 96 nM |  |  |  |
| C=CCOc1ccc2oc(CC)cc2c1[C@H]1C[C@@H]1CN |  | 23 nM |  | 433 nM | EC50 ([10]; read-out: EC50): 30 nM; EC50 [11]: 25 nM |
| COc1ccc2occc2c1[C@H]1C[C@@H]1CN | 93% | 1.6 nM | 37 nM | 111 nM | Emax ([3]; filed as agonist): 64%; log(ratio) [4]: 6.76; log(ratio) [5]: 8.76; log(ratio) [7]: 7.37; Emax ([8]; filed as agonist): 86% |
| CC(C)Oc1ccc2occc2c1[C@@H]1C[C@H]1CN | 97% | 21 nM | 938 nM | 453 nM | Emax [3]: 25%; log(ratio) [4]: 5.74; log(ratio) [5]: 7.66; log(ratio) [7]: 5.61; Emax [8]: 38% |
| CCCOc1ccc2occc2c1[C@H]1C[C@@H]1CN | 98% | 10 nM | 392 nM |  |  |
| NC[C@@H]1C[C@H]1c1c(OCC2CC2)ccc2occc12 | 87% | 113 nM |  | 513 nM and 524 nM | Emax [3]: 27% |
| C=CCOc1ccc2occc2c1[C@H]1C[C@@H]1CN | 103% | 5.3 nM | 213 nM | 348 nM | Emax [12]: 25%; EC50 ([10]; read-out: EC50): 20 nM; Emax [13]: 92%; EC50 [11]: 8.7 nM |
| C=C(C)COc1ccc2occc2c1[C@H]1C[C@@H]1CN | 99% | 25 nM | 260 nM | 150 nM | Emax ([3]; filed as agonist): 40% |
| C=CCOc1ccc2c(c1[C@H]1C[C@@H]1CN)CCO2 | 101% | 11 nM | 618 nM | 258 nM | Emax [12]: 35%; EC50 ([10]; read-out: EC50): 267 nM; Emax [13]: 93%; EC50 [11]: 26 nM |
| CCCOc1ccc2occc2c1[C@@H]1C[C@H]1CN | 88% | 87 nM |  |  |  |
| CCc1cc2c([C@@H]3C[C@H]3CN)c(OCC3CC3)ccc2o1 | 69% | 446 nM |  |  |  |
| CCc1cc2c([C@H]3C[C@@H]3CN)c(OC)ccc2o1 | 101% | 2.7 nM | 939 nM | 60 nM |  |
| C=CCOc1ccc2occc2c1[C@@H]1C[C@H]1CN | 101% | 56 nM |  |  |  |

| Structure (SMILES) | Emax [1] | EC50 [2] | EC50 [6] | EC50 [9] | also measured |
| --- | --- | --- | --- | --- | --- |
| NC[C@H]1C[C@@H]1c1c(OCC2CC2)ccc2c1CCO2 | 95% | 26 nM | 754 nM | 269 nM |  |
| CCOc1ccc2c(c1[C@@H]1C[C@H]1CN)CCO2 | 105% | 41 nM | 976 nM | 781 nM | Emax [3]: 30%; log(ratio) [4]: 5.58; log(ratio) [5]: 7.41; log(ratio) [7]: 5.55; Emax [8]: 35% |
| CC(C)Oc1ccc2occc2c1[C@H]1C[C@@H]1CN | 99% | 6.2 nM | 298 nM | 174 nM | Emax [3]: 39%; log(ratio) [4]: 6.35; log(ratio) [5]: 8.2; log(ratio) [7]: 6.42; Emax ([8]; filed as agonist): 79% |
| CCOc1ccc2c(c1[C@H]1C[C@@H]1CN)CCO2 | 106% | 2.7 nM | 113 nM | 58.9 nM and 54 nM | Emax ([3]; filed as agonist): 58%; log(ratio) [4]: 7.03; log(ratio) [5]: 8.59; log(ratio) [7]: 6.86; Emax ([8]; filed as agonist): 81% |
| C=C(C)COc1ccc2occc2c1[C@@H]1C[C@H]1CN | 70% | 261 nM |  | 733 nM | Emax [3]: 33% |
| NC[C@H]1C[C@@H]1c1c(OCC2CC2)ccc2occc12 | 99% | 12 nM | 456 nM | 180 nM | Emax [3]: 27% |
| CCOc1ccc2oc(CC)cc2c1[C@@H]1C[C@H]1CN | 76% | 115 nM |  |  |  |
| NC[C@@H]1C[C@H]1c1c(OCC2CC2)ccc2c1CCO2 | 65% | 283 nM |  |  |  |
| C=CCOc1ccc2c(c1[C@@H]1C[C@H]1CN)CCO2 | 90% | 94 nM |  |  |  |
| CCc1cc2c([C@H]3C[C@@H]3CN)c(OCC3CC3)ccc2o1 | 101% | 138 nM |  |  |  |
| CCc1cc2c([C@@H]3C[C@H]3CN)c(OCCF)ccc2o1 | 84% | 81 nM |  |  |  |
| CCOc1ccc2occc2c1[C@@H]1C[C@H]1CN | 107% | 26 nM | 585 nM |  | Emax [8]: 15% |
| C=C(F)COc1ccc2occc2c1[C@@H]1C[C@H]1CN | 93% | 99 nM |  | 585 nM | Emax [3]: 29% |
| COc1ccc2occc2c1[C@@H]1C[C@H]1CN | 96% | 6.76 nM and 6.6 nM | 109 nM | 725 nM | Emax ([3]; filed as agonist): 55%; log(ratio) [4]: 5.88; log(ratio) [5]: 8.16; log(ratio) [7]: 6.78; Emax ([8]; filed as agonist): 66% |
| CCc1cc2c([C@H]3C[C@@H]3CN)c(OCCF)ccc2o1 | 106% | 11 nM | 2210 nM | 550 nM | Emax ([12]; filed as agonist): 50%; EC50 ([10]; read-out: EC50): 96 nM; Emax [13]: 93%; EC50 [11]: 22 nM |
| NC[C@@H]1C[C@H]1c1c(OCCF)ccc2c1CCO2 | 79% | 302 nM | 1960 nM |  | Emax ([8]; filed as agonist): 55% |
| COc1ccc2c(c1[C@@H]1C[C@H]1CN)CCO2 | 102% | 19 nM | 295 nM | 279 nM | Emax ([3]; filed as agonist): 45%; log(ratio) [4]: 6.21; log(ratio) [5]: 7.73; log(ratio) [7]: 6.35; Emax ([8]; filed as agonist): 66% |
| C[C@H]1CNCCc2ccc(Cl)cc21 |  |  |  |  | Emax ([12]; filed as agonist): 91% |
| NC[C@H]1C[C@@H]1c1c(OCCF)ccc2c1CCO2 | 76% | 73 nM | 2320 nM |  | Emax ([12]; filed as agonist): 42%; EC50 ([10]; read-out: EC50): 318 nM; EC50 ([10]; read-out: pEC50 (converted)): 324 nM; Emax [13]: 93%; EC50 [11]: 41 nM; Emax ([8]; filed as agonist): 63% |
| CCCOc1ccc2c(c1[C@H]1C[C@@H]1CN)CCO2 | 104% | 20 nM | 749 nM | 258 nM |  |
